Results taken from PubChem BioAssay AID809 (SRMLSC, 2007).
pEC50: −log10 of the molar value. Active and inactive are the calls of the source.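 Rule for the calls: active = EC50 for reversing nicotinamide-shortened yeast lifespan at or below a set limit; inactive = EC50 above that limit.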

What follows are compounds tested on S. cerevisiae DeaD BB579, nicotinamide rescue growth, OD615 48 h (assay: BB579 yeast growth restoration under nicotinamide – S. cerevisiae, yeast lifespan extension project, dose response (AID 809)).
Procedure, shortened: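 System: Saccharomyces cerevisiae DeaD strain BB579, log-phase cells | Buffer or medium: CSMM-D glucose restrictive medium | Timing: 4 h pre-incubation, 48 h exposure at 30 °C | Technique: OD615 absorbance | Evaluation: Culture growth as lifespan proxy | Compound: 0.078–10 µM compound, 0.5% DMSO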
For `CN1C/C(=C/c2cccnc2)C(=O)/C(=C/c2cccnc2)C1`, the EC50 was > 10 µM (inactive).
In the case of `CCc1oc2ccccc2c1C(=O)CCN1CCCCC1`, the pEC50 was 5.09.
`COC(=O)C(=O)/C=C(\O)c1ccc(C)cc1` gave a pEC50 of 5.23.
With `CCOc1cc(/C=C\[N+](=O)[O-])ccc1OCC(=O)Nc1ccccc1C` the EC50 was > 10 µM (inactive).
For `CSC1=NSC2=NC(=O)/C(=C\c3cccs3)C(=N)N12`, the pEC50 was 5.48.
Work on `COC(=O)C1=C(C(=O)OC)C(c2ccccc2O)c2sc(=O)[nH]c2S1` (stereo unspecified) yielded a pEC50 of 5.27.
`O=C(O)c1cccc2c1C(=O)N(C1CCCCC1)C2` was tested, and the pEC50 was 5.37.
`COc1ccc(CN2C(=O)/C(=C/c3ccncc3)SC2=S)cc1` showed a pEC50 of 5.22.
Work on `O=c1cc(O)c2c(=O)n(-c3ccccc3)c3c(c2o1)CCCCC3` yielded a pEC50 of 5.29.
In the case of `CCOc1ccccc1/C=c1\sc2ncnn2c1=O`, the pEC50 was 5.14.
For `CN(C)c1ccc(S(=O)(=O)c2ccc(Cl)cc2)cc1`, the EC50 was > 10 µM (inactive).
For `CC1=NN(c2ccc(C(F)(F)F)cn2)C(=O)C1`, the EC50 was > 10 µM (inactive).
Work on `CC(C)Cn1c(=O)c(C(=O)Nc2cnccn2)c(O)c2ccccc21` yielded a pEC50 of 5.04.
`CCOc1ccc(OCC(=O)c2c(O)c3ccccc3oc2=O)cc1` gave a pEC50 of 5.47.
`CCCCC(CC)Cn1c2nc3ccccc3nc2c2c(=N)oc(C)nc21` (stereo unspecified) was tested, and the EC50 was > 10 µM (inactive).
For `CCN(CCO)C(=O)C12CCC(C)(C(=O)C1)C2(C)C` (stereo unspecified), the EC50 was > 10 µM (inactive).
For `O=c1c2ccccc2sn1-c1ccccc1`, the EC50 was > 10 µM (inactive).
`Cc1ccc(N/C(C(Cl)=C(Cl)Cl)=C(/Cl)[N+](=O)[O-])c(C)c1` gave a pEC50 of 5.06.
Compound `O=C1ON=C(c2ccccc2)/C1=C/c1ccc(-c2ccccc2[N+](=O)[O-])o1` has a pEC50 of 5.42.
`O=S(=O)(Nc1cccc2c1CCCC2)c1ccc(Cl)cc1` was tested, and the EC50 was > 10 µM (inactive).
In the case of `CN1OC(c2ccccc2)=C(CO)C1c1ccccc1` (stereo unspecified), the EC50 was > 10 µM (inactive).
In the case of `CCC(C)OC(=O)C1C(c2ccccc2)C(C(=O)O)C1c1ccccc1` (stereo unspecified), the pEC50 was 5.08.
`Cc1ccc(S(=O)(=O)C(C#N)c2nc3ccccc3nc2N2CCCC2)cc1` (stereo unspecified) was tested, and the EC50 was > 10 µM (inactive).
Compound `O=C(NCc1ccco1)c1c(O)c2cccc3c2n(c1=O)CCC3` has a pEC50 of 5.22.
For `O=C(O)c1ccc(O)c(N2C(=O)Nc3ccccc3N2O)c1`, the EC50 was > 10 µM (inactive).
With `ClC(Cl)(c1nnnn1-c1ccccc1)c1nnnn1-c1ccccc1` the EC50 was > 10 µM (inactive).
`CC(C)c1ccc(C2=C(O)c3ccccc3C(=O)C2=O)cc1` was tested, and the EC50 was > 10 µM (inactive).
For `CCCc1[nH]nc2c1C(c1ccc(Br)s1)C(C#N)=C(N)O2` (stereo unspecified), the pEC50 was 5.18.
`CCCCCCN1CC(C(=O)OCC)C(=O)C1=O` (stereo unspecified) was tested, and the pEC50 was 5.32.
`O=c1[nH]c2ccccc2nc1C(Cl)c1ccccc1` (stereo unspecified) was tested, and the pEC50 was 5.01.
With `O=C(c1cnn2c(C(F)F)cc(C3CC3)nc12)N1CCCC1` the EC50 was > 10 µM (inactive).
`COc1ccc(OC)c(C2C(C(C)=O)=C(O)C(=O)N2Cc2cccnc2)c1` (stereo unspecified) was tested, and the EC50 was > 10 µM (inactive).
For `CCCCN(CCCC)c1ccc(C(=O)c2ccccc2C(=O)O)c(O)c1`, the pEC50 was 5.17.
For `CC(=C1C(=O)c2ccccc2C1=O)N1CCN(C/C=C/c2ccccc2)CC1`, the EC50 was > 10 µM (inactive).
In the case of `CCCC(=O)Nc1ccc(C(=O)NNC(=S)NC(=O)c2cccs2)cc1`, the EC50 was > 10 µM (inactive).
`COc1ccccc1CN(Cc1nc2ccccc2c(=O)[nH]1)C(=O)Nc1cccc(C)c1` was tested, and the EC50 was > 10 µM (inactive).
In the case of `O=C(NCc1cccnc1)c1ccc(S(=O)(=O)N2CCCCC2)cc1`, the EC50 was > 10 µM (inactive).
With `COc1ccc(N(C(=O)C(C)C)S(=O)(=O)c2ccc(Cl)cc2)cc1` the EC50 was > 10 µM (inactive).
In the case of `O=C1c2ccccc2NC(c2ccc(Cl)cc2Cl)N1O` (stereo unspecified), the pEC50 was 5.20.
Compound `CCSc1ccccc1C(=O)n1nnc2ccccc21` has a pEC50 of 5.11.
In the case of `O=C(NC(=S)NNS(=O)(=O)c1ccccc1)c1ccc([N+](=O)[O-])cc1`, the EC50 was > 10 µM (inactive).
For `Cn1c(=O)c(=O)n(C)c2cc(S(=O)(=O)N3CCN(Cc4ccccc4)CC3)ccc21`, the EC50 was > 10 µM (inactive).
`O=C1CC(c2ccccc2)CC(O)=C1C=NCCN1CCN(C(=O)Nc2ccccc2)CC1` (stereo unspecified) showed a pEC50 of 5.18.
`CC(C)n1c(=O)c2c(O)cc(=O)oc2c2ccccc21` was tested, and the pEC50 was 6.20.
`CC(=O)[C@H]1[C@H](c2cccc(Cl)c2)C(C#N)(C#N)[C@@H]2c3ccccc3C=CN21` was tested, and the pEC50 was 5.06.
Work on `O=C(Nc1nccs1)c1ccc2c(=O)n3c(nc2c1)CCCCC3` yielded a pEC50 of 5.11.
In the case of `O=C(COc1ccc([N+](=O)[O-])cc1)N(Cc1ccccc1)Cc1ccccc1`, the EC50 was > 10 µM (inactive).
In the case of `Cc1[nH]n(-c2ccccc2)c(=O)c1N=Nc1nccs1`, the pEC50 was 5.22.
`O=C1OC2(CCCCC2)OC(=O)C1=CNc1nc2ccccc2s1` was tested, and the EC50 was > 10 µM (inactive).
With `COC(=O)CSc1ncccc1-c1nc2ccccc2[nH]1` the EC50 was > 10 µM (inactive).
Work on `COn1c(SC2CCCCC2)nc2ccccc2c1=O` yielded a pEC50 of 5.94.
`N#Cc1ccc(-c2ccc(OCC(=O)NCCc3ccccc3)cc2)cc1` was tested, and the EC50 was > 10 µM (inactive).
In the case of `COc1cnc(-c2ccccn2)nc1Sc1cccc(Cl)c1`, the pEC50 was 5.35.
For `CC1CCCCC1NC(=O)/C(C#N)=C/c1ccccc1F` (stereo unspecified), the pEC50 was 5.15.
`Cc1ccc(NC(=O)Nc2nc(-c3ccc(C)s3)cs2)cc1` was tested, and the EC50 was > 10 µM (inactive).
With `COc1ccc(N(C)C(=S)Nc2ccc3nc(C)c(C)nc3c2)cc1` the EC50 was > 10 µM (inactive).
With `CCOC(=O)c1ccccc1N1C(=O)CSC1=S` the EC50 was > 10 µM (inactive).
`CC(C)Cc1nn2c(=O)cc(O)nc2s1` showed a pEC50 of 5.06.
`O=C1c2ccccc2C(=O)N1c1ncc(Cc2ccc(Cl)cc2)s1` was tested, and the EC50 was > 10 µM (inactive).
`CCCC(=O)Nc1ccccc1Sc1ncnc2scc(-c3ccccc3)c12` was tested, and the EC50 was > 10 µM (inactive).
In the case of `Cc1ncc(C23CC4CC(CC(C4)C2)C3)[nH]1`, the EC50 was > 10 µM (inactive).
